# Assays:
# Assay type in all cases: functional
# [1] = tested on: Klebsiella pneumoniae; assay: Antibacterial activity against Klebsiella pneumoniae ATCC 11298 after 24 hrs by paper disk diffusion technique
# In short: (§1)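 Paper disc diffusion. Nutrient agar autoclaved 120 °C, 30 min, then inoculated at 40–50 °C with 1 ml/100 ml of a 10⁵ cfu/ml suspension matched to McFarland standard and poured to 3–4 mm. Discs impregnated with compound in dimethyl formamide are laid on the solidified agar. Plates are held 1 h at room temperature, then 24 h at 37 °C.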
# [2] = tested on: Staphylococcus aureus; assay: Antibacterial activity against Staphylococcus aureus ATCC 9144 after 24 hrs by paper disk diffusion technique; in short: as §1
# [3] = tested on: Bacillus cereus; assay: Antibacterial activity against Bacillus cereus ATCC 11778 after 24 hrs by agar streak dilution method; conditions: ATCC 11778, 24 h
# In short: (§2)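 Agar streak dilution MIC. Stock […] in dimethyl formamide. Graded quantities go into molten sterile nutrient agar, poured at 40–50 °C to 3–4 mm depth and left to solidify. Plates are streaked with about 10⁵ cfu/ml bacterial suspension and incubated 24 h at 37 °C. MIC is the lowest concentration with no visible growth.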
# [4] = tested on: Aspergillus fumigatus; assay: Antifungal activity against Aspergillus fumigatus ATCC 46645 after 48 hrs by paper disk diffusion technique
# In short: (§3)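 Fungal disc diffusion. Autoclaved (120 °C, 30 min) medium is inoculated at 40–50 °C with 1 ml/100 ml of a 10⁵ cfu/ml McFarland-matched suspension and poured to 3–4 mm. Compound-impregnated paper discs in dimethyl formamide are applied. Plates are held 1 h at room temperature, then incubated 48 h at 37 °C.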
# [5] = tested on: Aspergillus niger; assay: Antifungal activity against Aspergillus niger ATCC 9029 after 48 hrs by agar streak dilution method; conditions: ATCC 9029, 48 h
# In short: (§4)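 Fungal agar streak dilution. Stock […] in dimethyl formamide. Graded quantities go into molten sterile Sabouraud dextrose agar, poured at 40–50 °C to 3–4 mm depth and left to solidify. Plates are inoculated with about 10⁵ cfu/ml suspension and incubated 48 h at 37 °C. MIC is the lowest concentration with no visible growth.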
# [6] = tested on: Pseudomonas aeruginosa; assay: Antibacterial activity against Pseudomonas aeruginosa ATCC 2853 after 24 hrs by agar streak dilution method; conditions: ATCC 2853, 24 h; in short: as §2
# [7] = tested on: Staphylococcus aureus; assay: Antibacterial activity against Staphylococcus aureus ATCC 9144 after 24 hrs by agar streak dilution method; conditions: ATCC 9144, 24 h; in short: as §2
# [8] = tested on: Micrococcus luteus; assay: Antibacterial activity against Micrococcus luteus ATCC 4698 after 24 hrs by agar streak dilution method; conditions: NCTC 2665, 24 h; in short: as §2
# [9] = tested on: Escherichia coli; assay: Antibacterial activity against Escherichia coli ATCC 25922 after 24 hrs by agar streak dilution method; conditions: ATCC 25922, 24 h; in short: as §2
# [10] = tested on: Staphylococcus epidermidis; assay: Antibacterial activity against Staphylococcus epidermidis ATCC 155 after 24 hrs by agar streak dilution method; conditions: ATCC 155, 24 h; in short: as §2
# [11] = tested on: Klebsiella pneumoniae; assay: Antibacterial activity against Klebsiella pneumoniae ATCC 11298 after 24 hrs by agar streak dilution method; conditions: ATCC 11298, 24 h; in short: as §2
# [12] = tested on: Aspergillus niger; assay: Antifungal activity against Aspergillus niger ATCC 9029 after 48 hrs by paper disk diffusion technique; in short: as §3
# [13] = tested on: Pseudomonas aeruginosa; assay: Antibacterial activity against Pseudomonas aeruginosa ATCC 2853 after 24 hrs by paper disk diffusion technique; in short: as §1
# [14] = tested on: Aspergillus fumigatus; assay: Antifungal activity against Aspergillus fumigatus ATCC 46645 after 48 hrs by agar streak dilution method; conditions: ATCC 46645, 48 h; in short: as §4
# [15] = tested on: Staphylococcus epidermidis; assay: Antibacterial activity against Staphylococcus epidermidis ATCC 155 after 24 hrs by paper disk diffusion technique; in short: as §1
# [16] = tested on: Escherichia coli; assay: Antibacterial activity against Escherichia coli ATCC 25922 after 24 hrs by paper disk diffusion technique; in short: as §1
# [17] = tested on: Bacillus cereus; assay: Antibacterial activity against Bacillus cereus ATCC 11778 after 24 hrs by paper disk diffusion technique; in short: as §1
# [18] = tested on: Micrococcus luteus; assay: Antibacterial activity against Micrococcus luteus ATCC 4698 after 24 hrs by paper disk diffusion technique; in short: as §1
Compound,inhibition zone (IZ) [1] [mm],inhibition zone (IZ) [2] [mm],MIC [3] [µg/mL],inhibition zone (IZ) [4] [mm],MIC [5] [µg/mL],MIC [6] [µg/mL],MIC [7] [µg/mL],MIC [8] [µg/mL],MIC [9] [µg/mL],MIC [10] [µg/mL],MIC [11] [µg/mL],inhibition zone (IZ) [12] [mm],inhibition zone (IZ) [13] [mm],MIC [14] [µg/mL],inhibition zone (IZ) [15] [mm],inhibition zone (IZ) [16] [mm],inhibition zone (IZ) [17] [mm],inhibition zone (IZ) [18] [mm]
O=c1c2cc(Br)cc(Br)c2nc(-c2ccccc2)n1/N=C/c1ccccc1,21,17,29.4,22,9.7,28.7,35.4,31.8,33.4,33.6,27.7,24,19,11.1,18,17,20,19
O=c1c2cc(Br)cc(Br)c2nc(-c2ccccc2)n1/N=C/c1ccccc1O,22,20,19.9,23,12.2,37.2,21.8,28.2,20.4,21.3,24.3,22,17,13.6,24,22,21,18
O=c1c2cc(Br)cc(Br)c2nc(-c2ccccc2)n1/N=C/C=C/c1ccccc1,25,20,21.9,22,11.8,25.1,23.8,22.8,20.1,21.4,19.8,24,19,14.6,24,25,23,21
CN(C)c1ccc(/C=N/n2c(-c3ccccc3)nc3c(Br)cc(Br)cc3c2=O)cc1,23,19,30.1,22,14.7,32.1,27.9,26.2,29.1,19.8,22.7,19,18,15.9,25,20,19,21
O=c1c2cc(Br)cc(Br)c2nc(-c2ccccc2)n1/N=C/c1cccc([N+](=O)[O-])c1,21,21,23.6,23,10.7,36.1,22.6,30.1,19.8,21.8,34.6,25,19,11.6,22,26,22,23
O=c1c2cc(Br)cc(Br)c2nc(-c2ccccc2)n1/N=C/c1ccc([N+](=O)[O-])cc1,20,22,32.8,25,14.4,34.2,22.4,27.4,30.2,21.8,35.7,24,21,10.9,22,23,20,23
O=c1c2cc(Br)cc(Br)c2nc(-c2ccccc2)n1/N=C/c1ccc(Cl)cc1,25,19,36.1,22,10.2,22.8,28.4,33.8,20.2,25.6,21.8,25,26,12.6,20,27,19,23
O=c1c2cc(Br)cc(Br)c2nc(-c2ccccc2)n1/N=C/c1ccc(O)cc1,27,24,19.3,21,9.1,22.6,17.3,17.2,21.8,20.9,19,24,25,10.7,22,23,21,26
COc1cc(/C=N/n2c(-c3ccccc3)nc3c(Br)cc(Br)cc3c2=O)ccc1O,23,23,35.1,23,12.7,33.4,21.6,28.1,31.2,24.2,28.2,24,19,15.2,23,24,17,24
